Source: PubChem BioAssay (Broad Institute)
Calb FLC: C. albicans growth inhibition with fluconazole, primary screen, CaCi-2 strain, Alamar Blue fluorescence; C. albicans CaCi-2 (fluconazole-resistant clinical isolate) + fluconazole, 48 h; growth inhibition, % (test concentration not listed); 0.57% of 300,000 active;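 active = growth inhibition above about 58% in most replicates, limit read from the data, passing the limit was not always enough; inconclusive = exactly half the replicates above a set limit; inactive = most replicates below a set limit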;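 also: all wells also contain fluconazole at 8 µg/ml as a sub-toxic cotreatment; 0% = median of DMSO wells and 100% = median of geldanamycin control wells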
HSF1 inhib: HSF1 inhibitors in luciferase reporter cells, primary screen, cell-based, NIH3T3, luminescence; 0.77% of 300,000 active; NIH3T3-HGL HSE-luciferase, MG132-induced, luminescence 8 h; hits give low values; activity change, negative = inhibition, % at 7.5 µM (by protocol); AID 2098, 2009;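 active = more than half of replicate wells show activity change below -50%, luminescence cut by over half; inconclusive = some wells, but at most half, below -50%; inactive = no replicate well below -50%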;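 also: luciferase reports HSF-1 transcriptional activity via heat shock element; 0% = median of DMSO wells and -100% = zero luminescence signal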
HIF activator: HIF pathway transcriptional activators, primary screen, cell-based, U2OS HRE-luciferase, luminescence. 0.32% of 300,000 active. U2OS HRE-luciferase reporter; normalized: DMSO 0%, desferrioxamine 100%. activation, % at 7.5 µM (by protocol);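 active = mean activation of at least 10% of the iron chelator positive control signal, with at least half of replicates also reaching 10%; inconclusive = mean and replicate majority disagree about reaching 10%; inactive = mean and most replicates under 10%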
T cruzi repl: inhibitors of intracellular T. cruzi growth, primary screen, luminescence, NIH3T3 host cells | T. cruzi beta-gal in NIH3T3, 90 h | inhibition, % (test concentration not listed) | 1.4% of 300,000 active;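 active = mean inhibition across valid replicates above about 55%, limit read from the data; inconclusive = mean below that limit but half or more replicates reach it; inactive = mean below it, under half of replicates reach it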;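 also: signal also drops with host cell toxicity which is not excluded here; 0% = plate median of DMSO wells and 100% = zero luminescence signal; higher percent means less beta-gal luminescence so fewer parasites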
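Assay system: NIH/3T3 fibroblasts plus reporter T. cruzi. Amount: NIH/3T3 cells, 5,000 per well. Buffer or medium: DMEM, 2% fetal bovine serum. Doses: compound pinned at 50 nL/well, DMSO. Schedule: ≥90 h infection period, 3 h prior cell attachment. Signal: luminescent β-galactosidase signal after 60 min lysis. Read-out: parasite load inhibition, %.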
HSF1 activator: HSF-1 activators, primary screen, NIH3T3-HGL cells, MG132 stress, luminescence, single point | NIH3T3-HGL HSF-1 luciferase reporter, 8 h; 100% = twice DMSO control signal | activation, % at 9 µM | 1.7% of 300,000 active | AID 504408, 2011;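 active = mean replicate activation of at least 50% with a set share of replicates each reaching 50%; inconclusive = only one of those two conditions met; inactive = mean below 50% and too few replicates reaching it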;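 also: 0% = median of the neutral control wells and 100% = twice that signal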
* = called active by the depositor. In the library only some 4.4% were active in any assay of this set; here they are far more common.

Screening Cc1cc(NC2CCCC2)n2ncc(-c3ccccc3)c2n1 returned Calb FLC 1, HSF1 inhib -67*, HIF activator -3, T cruzi repl 12 and HSF1 activator -74.
O=C(Nc1ccc(Nc2ccccc2)cc1)c1ccc(Cl)cc1Cl was read as Calb FLC -5, HSF1 inhib -3, HIF activator -1, T cruzi repl 14 and HSF1 activator 17.
Screening Cc1ccc(/C=N/NC(=O)CN2CCN(Cc3ccccc3Cl)CC2)o1 returned Calb FLC -3, HSF1 inhib -3, HIF activator 143*, T cruzi repl -7 and HSF1 activator 0.
Cc1c(Cc2ccccc2)sc(/N=C/c2c(O)ccc3ccccc23)c1C(N)=O was read as Calb FLC 48, HSF1 inhib -58*, HIF activator 1, T cruzi repl -12 and HSF1 activator -55.
`Cc1cc(O)c(C(C)C)cc1C1(c2cc(C(C)C)c(O)cc2C)OC(=O)c2ccccc21` gave Calb FLC 2, HSF1 inhib -11, HIF activator -5, T cruzi repl 77* and HSF1 activator -5.
Screening Cc1nc([N+](=O)[O-])c(Br)n1CC(=O)c1cccc([N+](=O)[O-])c1 returned Calb FLC -5, HSF1 inhib 75, HIF activator 2, T cruzi repl 10 and HSF1 activator 102*.
`COc1ccc(-c2coc3cc(O)cc(O)c3c2=O)cc1` gave HSF1 inhib 28, HIF activator 3, T cruzi repl 4 and HSF1 activator 38.
`CCCCCCCCS(=O)c1sc2nc(C)cc(C)c2c1N` (stereo not drawn) gave Calb FLC -6, HSF1 inhib 6, HIF activator -1, T cruzi repl -1 and HSF1 activator -4.
For Oc1c(C(c2ccccc2Cl)N2CCCC2)ccc2cccnc12 (stereo not drawn) the results were Calb FLC 105*, HSF1 inhib -6, HIF activator 59*, T cruzi repl 84* and HSF1 activator -1.
Cc1cc(C)c(S(=O)(=O)c2cc(F)ccc2C)c(Cl)n1 was read as Calb FLC 2, HSF1 inhib -6, HIF activator 0, T cruzi repl 65* and HSF1 activator -4.
Cc1cc(Cl)ccc1C(=O)C1CCCN(C(=O)c2cnsn2)C1 (stereo not drawn) was read as Calb FLC 11, HSF1 inhib 16, HIF activator 0, T cruzi repl 2 and HSF1 activator 51*.
`CCOC(=O)C1=C(COC(=O)c2ncc(Cl)c(Cl)c2Cl)NC(=O)NC1C` (stereo not drawn) gave Calb FLC 3, HSF1 inhib 0, HIF activator -10, T cruzi repl -28 and HSF1 activator -8.
Screening O=C(c1ccc(Cl)cc1)C1CCN(C(=O)c2ccc(F)cc2)CC1 returned Calb FLC 8, HSF1 inhib 5, HIF activator -9, T cruzi repl -13 and HSF1 activator -16.
COc1ccccc1/C=C/C=N/NC(=O)c1cccs1 was read as Calb FLC 1, HSF1 inhib 22, HIF activator 5, T cruzi repl 5 and HSF1 activator 61*.
Cc1nc2ccccc2c2oc(C(=O)NCc3ccccn3)cc12 was read as Calb FLC -21, HSF1 inhib 21, HIF activator 0, T cruzi repl -24 and HSF1 activator 52*.
CCOC(=O)c1c(S(=O)(=O)N2CCCC2)c(C)n(C)c1C was read as Calb FLC -5, HSF1 inhib -5, HIF activator 48*, T cruzi repl -21 and HSF1 activator -13.
O=C(Nc1cc([N+](=O)[O-])ccc1Cl)C(Sc1ccccc1)c1ccccc1 (stereo not drawn) was read as Calb FLC -12, HSF1 inhib 3, HIF activator 0, T cruzi repl 0 and HSF1 activator 11.
Cc1cc(Cl)c(OCCOCCN2CCC(C)CC2)c(Br)c1 was read as Calb FLC -27, HSF1 inhib 0, HIF activator -1, T cruzi repl 36 and HSF1 activator -4.
